Screens as filed in PubChem.
A selection: hits, their analogues and other compounds. The true share with any hit is near 2.1%.
AF4-AF9 inh: inhibitors of AF4 peptide binding to AF9, primary screen, biochemical, AlphaScreen, biotin-AF4 peptide, FLAG-AF9, single point; Protein AF-9 (Homo sapiens), P42568; inhibition, % at 10 µM; hit rate 0.47% among 350,000; AID 651704, 2012;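 active = every replicate reaching a set inhibition limit, whatever the replicate mean, cut at about 25% in these data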
ERp5 inh: inhibitors of ERp5-driven insulin aggregation, primary screen, biochemical, turbidity, absorbance 650 nm, single point. inhibition, % at 9.99 µM. Protein disulfide-isomerase A6 (Homo sapiens), Q15084. hit rate 0.05% among 350,000. 90 min. AID 651711, 2012;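 active = mean replicate inhibition above about 25%, with every replicate also reaching it, limit read from the data, passing the limit was not always enough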
FGF22 binding: binders of human FGF22 protein, primary screen, FGF22 synaptogenesis inhibitor project, biophysical, thermal shift, single point | Fibroblast growth factor 22 (Homo sapiens), Q9HCT0 | recombinant FGF22 thermal shift, SYPRO orange fluorescence; percent of sucrose octasulfate shift, DMSO zero | activity (Tm shift, normalised), % at 9.99 µM | hit rate 1.5% among 340,000;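 active = mean Tm shift, scaled 0 neutral to 100 positive control, at about 1.3% or above, every replicate too, limit read from the data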
FN deposition inh: inhibitors of fibronectin matrix deposition, primary screen, AH1F cells, Alexa488-fibronectin fluorescence, plate reader; AH1F fibroblasts, overnight; inhibition, % at 12.6 µM; hit rate 0.086% among 350,000; AID 743247, 2014;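 active = mean inhibition across replicates of 30% or more, regardless of how many single replicates reach that level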
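Test system: AH1F fibroblast monolayer depositing Alexa488-labelled fibronectin into matrix. Input: 10000 cells per well. Technique: fluorescence, ex 485 nm, em 525 nm. Buffer or medium: DMEM plus 2% serum, read in PBS. Timing: 1 h cell adhesion before compound, then overnight fibronectin incubation. Compound: single dose, pinned. Read-out basis: inhibition from reduced deposited-fibronectin fluorescence.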
PDI turbidity: inhibitors of human PDI, primary screen, biochemical, turbidity, single point, plate reader; hit rate 0.052% among 350,000; PDI insulin aggregation turbidity, A650, 90 min; inhibition, % at 10 µM; Protein disulfide-isomerase (Homo sapiens), P07237;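 active = mean inhibition across replicates of 30% or more, whatever share of single replicates reach that level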
ARNT TACC3 PPI: disruptors of ARNT/TACC3 protein interaction, primary screen, biochemical, AlphaScreen, single concentration. Transforming acidic coiled-coil-containing protein 3 (Homo sapiens), Q9Y6A5. AID 623870, 2012. inhibition, % at 9.99 µM. AlphaScreen His-ARNT PAS-B/GST-TACC3 binding, luminescence; TACC3 fragment carries E629A point mutation. hit rate 0.66% among 390,000;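 active = mean inhibition of replicates at least 50% and at least half of replicates each reaching 50%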
Each line names hits and unclear results; the compound was inactive in the other large screens; ! = a repeat was not active.

CC1(c2ccccc2)NC(=O)N(CC(=O)Nc2ccc([N+](=O)[O-])cc2)C1=O (centres undefined)	FGF22 binding 43.3
C[C@H](CO)N1C[C@H](C)[C@H](CN(C)Cc2ccccc2)OCCCC[C@H](C)Oc2ccc(NS(=O)(=O)c3ccc(F)cc3)cc2C1=O	AF4-AF9 inh 37 (no result: FGF22 binding, PDI turbidity)
CC(C)=CC(=O)OCC(=O)Nc1ccc(SC(F)F)cc1	FGF22 binding 44
CCNC(=O)C[C@@H]1CC[C@H]2[C@@H](COC[C@H](O)CN2C(=O)CC)O1	none (no result: PDI turbidity)
O=C(NCC[C@H]1CC[C@H](NS(=O)(=O)c2ccc(F)cc2)[C@@H](CO)O1)c1ccccc1F	none (no result: FGF22 binding, FN deposition inh, PDI turbidity, ARNT TACC3 PPI)
O=C1CCC(=O)N1c1nc2nc(-c3ccccc3)cc(-c3ccccc3)n2n1	PDI turbidity 33.3 (no result: AF4-AF9 inh, ERp5 inh, FGF22 binding)
O=C1N[C@@H](Cc2ccccc2)COCc2cn(nn2)CC[C@@H]1Cc1ccc(-c2ccccc2)cc1	none (no result: AF4-AF9 inh, ERp5 inh, FGF22 binding, PDI turbidity, ARNT TACC3 PPI)
CC(OC(=O)c1cccnc1Cl)C(=O)Nc1ccc2c(c1)OCCO2 (centres undefined)	FGF22 binding 43 (no result: ARNT TACC3 PPI)
COc1ccccc1NC(=O)N1C[C@@H]2[C@H](c3ccccc31)[C@@H](CO)N2CC1CCCC1	none (no result: FN deposition inh, PDI turbidity)
COc1ccc(-c2ccc3c(c2)O[C@H](CN(C)C(C)=O)[C@H](C)CN([C@H](C)CO)S3(=O)=O)cc1	none (no result: PDI turbidity)
COc1ccccc1N1CCN(CC(=O)NC(=O)NCc2ccccc2)CC1	FGF22 binding 43 (no result: ARNT TACC3 PPI)
COc1ccc(C(=O)NCC(=O)NCC2COc3ccccc3O2)cc1 (centres undefined)	none (no result: AF4-AF9 inh, ERp5 inh, FGF22 binding)
Cc1cc(C(=O)Nc2cccc3c2O[C@H](CN(C)S(=O)(=O)c2ccc(Cl)cc2)[C@H](C)CN([C@H](C)CO)C3=O)n(C)n1	none (no result: FN deposition inh, PDI turbidity)
O=C(NC(Cc1ccc(O)cc1)C(=O)O)c1ccco1 (centres undefined)	FGF22 binding 43
COc1ccc2c3c(n(C)c2c1)[C@@H](CO)N(Cc1ccccc1OC)CC31CCN(C)CC1	AF4-AF9 inh 26.3 (no result: FN deposition inh, PDI turbidity, ARNT TACC3 PPI)
CCOC(=O)c1c(N)sc(C(=O)N2CCCCC2)c1C	ARNT TACC3 PPI 47.0 (no result: AF4-AF9 inh, ERp5 inh, FGF22 binding, FN deposition inh)
C[C@@H]1CN([C@H](C)CO)C(=O)Cc2cc(NS(=O)(=O)c3cn(C)cn3)ccc2O[C@H]1CN(C)C(=O)Nc1ccccc1	none (no result: FN deposition inh, PDI turbidity)
N/C(=N\OC(=O)CCCc1ccccc1)c1ccc([N+](=O)[O-])cc1	none (no result: AF4-AF9 inh, ERp5 inh, FGF22 binding)
C[C@H](CO)N1C[C@H](C)[C@@H](CN(C)C(=O)Nc2ccc(C(F)(F)F)cc2)Oc2ccc(NC(=O)Nc3ccccc3)cc2C1=O	FGF22 binding 19!
C#CCOCCOCCOCCNc1nc(N2CCN(C(=O)[C@H]([C@@H](C)CC)n3cc([C@@H](N)CO)nn3)CC2)nc(N2CCN(C(=O)[C@H](CCCCN)n3cc([C@@H](N)CC(C)C)nn3)CC2)n1	none (no result: PDI turbidity, ARNT TACC3 PPI)
N/C(=N\OC(=O)/C=C/c1ccccc1)c1cccnc1	FGF22 binding 43.2
CO[C@H]1CN(C)C(=O)c2cc(NC(=O)C3CC3)ccc2OC[C@H](C)N(C(=O)C2CCCCC2)C[C@@H]1C	none (no result: PDI turbidity, ARNT TACC3 PPI)
O=c1c2ccc(F)cc2sn1-c1ccccc1	none (no result: FN deposition inh, ARNT TACC3 PPI)
Cc1ccc(-c2nc(CS(=O)CC(=O)NCc3ccccn3)c(C)o2)cc1 (centres undefined)	none (no result: PDI turbidity)
C[C@@H]1CCCCO[C@H](CN(C)C(=O)Nc2ccc(C(F)(F)F)cc2)[C@H](C)CN([C@@H](C)CO)C(=O)c2cc(NC(=O)Nc3ccc(C(F)(F)F)cc3)ccc2O1	none (no result: AF4-AF9 inh, ERp5 inh, PDI turbidity)
